A selection: hits, their analogues and other compounds. The true share with any hit is near 5%.
UPR CHOP act: activators of apoptotic arm of unfolded protein response (CHOP); CHO-CHOP luciferase reporter, UPR activation, luminescence; percent of tunicamycin response over DMSO baseline; AID 449763; 0.34% of 330,000 active; activation, % at 10 µM;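 active means at 10 µM dose, activation of 40% or more, normalized to positive control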
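Test system: CHO-CHOP cells, stable luciferase reporter of PERK-eIF2a-CHOP signalling | Quantity: 500 CHO-CHOP cells per well | Buffer or medium: F12 plus 10% serum | Compound dosing: 10 µM single point, 0.5% DMSO | Schedule: 6 h compound treatment, 37 °C | Signal: Luciferase luminescence | Control set: Tunicamycin high control, DMSO low control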
Beta cell apopt: beta cell apoptosis inhibition | 0.8% of 300,000 active | INS-1E cytokine-induced death, ATP luminescence, 48 h; percent of positive-control rescue, neutral wells zero | AID 435005 | protection from apoptosis, % (test concentration not listed);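 active means Every replicate reaches about 75%, or at least half do and their mean reaches it too, limit read from the data; inconclusive means At least half of replicates reach the limit but their mean does not; inactive means Under half of replicates reach the limit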;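 further: higher means more ATP so stronger rescue from cytokine killing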
UPR XBP1 act: adaptive UPR (XBP1) activation | CHO-XBP1 luciferase reporter, IRE1-XBP1 UPR activation, luminescence; percent of tunicamycin response, DMSO as zero | activation, % at 20 µM | 0.33% of 330,000 active | AID 463104;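 active means versus positive control, 20 µM dose yields 30% or more activation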
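Material: IRE1-XBP1 luciferase reporter CHO line / Quantity: one thousand reporter cells per well / Buffer or medium: F12 with 10% serum / Compound: 20 µM single concentration, DMSO 1% / Times: 6 h treatment, 37 °C / Detection: Steady-Glo luciferase glow luminescence, 10 min after reagent addition / Benchmarks: tunicamycin high, DMSO low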
T cruzi repl: blocks replication of Trypanosoma cruzi; 1.4% of 300,000 active; T. cruzi beta-gal in NIH3T3, luminescence, 90 h; inhibition, % (no concentration beside the values); AID 1885;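 active means mean inhibition across valid replicates above about 55%, limit read from the data; inconclusive means mean below that limit but half or more replicates reach it; inactive means mean below it, under half of replicates reach it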;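 further: signal also drops with host cell toxicity which is not excluded here; higher percent means less beta-gal luminescence so fewer parasites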
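System: mouse NIH/3T3 fibroblasts infected with β-gal-expressing T. cruzi Tulahuen C4 / Input: NIH/3T3 cells, 5,000 per well / Buffer or medium: Low-serum DMEM with 2% FBS / Probe or stimulus: 5000 reporter trypomastigotes per well / Schedule: ≥90 h infection period, 3 h prior cell attachment / Measured by: GalScreen luminescence, 60 min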
Mdm2-MdmX inh: human Mdm2/MdmX binding inhibition | SaOS-2 split-luciferase Mdm2/MdmX complementation, luminescence | inhibition, % at 8 µM | 3% of 330,000 active;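 active means inhibition of at least 50% at 8 µM in the primary screen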
CSC inhib: blocks cancer stem cells; cancer stem cell-like cells viability, luminescence; inhibition, % at 7.5 µM; 1.1% of 300,000 active; in the data active means inhibition above about 75%; inconclusive means no clear call, values can overlap the other calls; tested in HMLE shEcad cells
A number is an active result; . = inactive; ? = inconclusive; / = no result shown; + = active, no number.

SMILES	UPR CHOP act	Beta cell apopt	UPR XBP1 act	T cruzi repl	Mdm2-MdmX inh	CSC inhib
Cc1cc(C)nc(SCC(=O)NC2=NN=C(c3ccc(Br)cc3)CS2)n1	.	113.0	.	68.0	.	.
COc1cccc(C2C(C(N)=O)=C(C)Nc3nc(-c4ccccc4Cl)nn32)c1 (centres undefined)	.	.	.	.	.	.
O=[N+]([O-])c1c(NCCCO)cc(Sc2ccc(Cl)cc2)c2nonc12	/	.	/	.	/	88
CSc1ncccc1C(=O)N1CCN(S(=O)(=O)c2ccccc2)CC1	.	.	.	.	.	.
O=C(CCNS(=O)(=O)c1ccc(Br)cc1)N1CCN(c2ccccc2O)CC1	.	.	.	.	.	.
c1ccc(CCc2ccncc2)cc1	.	.	.	55.8	.	.
CN1CCN(CC(C)(C)NS(=O)(=O)c2ccc(Cl)cc2)CC1	.	.	.	70	.	.
CN(C)c1ccc(N/C=C/C(=O)c2ccc(F)cc2)cc1	.	.	.	60	.	.
COc1cc(C)cc2oc(=O)c(CC(=O)N3CCN(C(=O)C4COc5ccccc5O4)CC3)c(C)c12 (centres undefined)	.	.	.	.	.	.
O=C(c1cc(-c2ccco2)on1)N1CCN(c2ccccc2)CC1	.	.	.	.	.	84.4
O=C(CCN1CCN(Cc2ccccc2)CC1)Nc1cccc(Cl)c1	.	.	.	55	.	.
CN1C(C(=O)Nc2cccc(O)c2)=CC(c2ccco2)=NS1(=O)=O	.	.	.	.	.	.
Cc1ccc(NC(=O)c2c(C(F)(F)F)nn(C)c2Cl)cc1C	.	.	.	.	.	.
Oc1ccccc1/C=N/Nc1nc2ccccc2o1	.	98.1	.	55.6	.	?
Cc1ccc(C)n1-c1nn(S(=O)(=O)c2cccc3cccnc23)c2cccc(F)c12	.	.	.	.	.	.
COc1ccc(S(=O)(=O)N2CCC(C(=O)Nc3ccc(F)cc3)CC2)c2cccnc12	.	.	.	.	.	.
CN(CC(=O)Nc1ccccc1Oc1ccccc1)Cc1ccccc1F	.	.	.	.	.	91.4
Cc1nc2c3ccccc3nc(SCC(=O)c3ccc(Cl)cc3)n2n1	.	.	.	.	.	.
Cc1ccc(S(=O)(=O)Nc2ccccc2-c2ccccc2)cc1	.	.	.	.	.	.
COc1cc(C[C@@H]2C(=O)OC[C@H]2Cc2ccc(OC)c(OC)c2)ccc1O	.	.	.	/	.	.
C=CC[C@H](CC(=O)N(CCO)Cc1ccccc1)C(=O)N[C@@H](COC(=O)[C@H](CC=C)CC(=O)OC(C)(C)C)Cc1c[nH]c2ccccc12	.	.	.	/	.	.
Cc1ccc(SCCOCCN2CC(C)OC(C)C2)cc1 (centres undefined)	.	.	.	57.2	.	.
Cc1cc(C)c(-c2csc(NC(=O)c3cc([N+](=O)[O-])ccc3N3CCOCC3)n2)c(C)c1	.	.	.	66	.	.
COc1ccc2[nH]c(C)c(CCN(Cc3cccs3)C(=S)Nc3cccc(F)c3)c2c1	.	.	.	63	.	.
C=CCC1(CC=C)CCCN1C(=O)c1cc(COc2ccc(C)nc2)on1	.	105	.	?	.	.
SMILES	UPR CHOP act	Beta cell apopt	UPR XBP1 act	T cruzi repl	Mdm2-MdmX inh	CSC inhib
Cc1cc(OCC(=O)Nc2ccncc2)cc(C)c1Cl	.	/	.	.	.	.
O=C(Nc1cnn(Cc2c(Cl)cccc2Cl)c1)C(c1ccccc1)c1ccccc1	.	.	.	55	.	.
NC(=O)CC(NC(=O)c1ccc(Br)cc1)c1ccc(N2CCCCCCC2)c([N+](=O)[O-])c1 (centres undefined)	.	.	.	.	.	131
O=C(CCC1CCCN(Cc2ccncc2)C1)NCc1ccc(F)c(F)c1 (centres undefined)	.	/	.	56	.	.
CC(C)(C)C(=O)NC(Nc1cccc2cccnc12)C(Cl)(Cl)Cl (centres undefined)	.	78	.	.	.	/
O=C(c1ccc(CSc2ccccc2)cc1)N1CCN(c2ccccc2)CC1	.	.	.	.	.	+
Cc1ccc2c(c1)NC(=O)C(CC(=O)N(C)Cc1ccccc1)O2 (centres undefined)	.	.	.	.	.	.
COc1ccc(OC)c(NC(=O)c2nnn(Cc3ccccc3C)c2N)c1	.	.	.	.	.	105.7
O=C(Nc1cccc([N+](=O)[O-])c1)c1ccccc1	.	.	.	.	.	.
Cc1nn2c(COc3ccc(NC(=O)c4ccccc4Cl)cc3)nnc2c2ccccc12	.	.	.	.	.	89.7
CCCCC(CC(O)COCCC)c1n[nH]c(=S)n1-c1ccccc1 (centres undefined)	.	.	.	.	.	.
Cc1nc(C)c(C(=O)N/N=C/c2c[nH]c3ccccc23)s1	.	.	.	.	.	.
COc1ccc(-n2ccn(CC(=O)Nc3ccccc3OC)c(=O)c2=O)cc1	.	.	.	.	.	.
CCc1c(C)nc2ncnn2c1NCCc1ccc(OC)cc1	.	97	.	.	.	.
COC(=O)CCCCCc1ccc(C(C)=O)s1	.	.	.	.	.	.
CC(C)(C)c1ccc(C(=O)NNC(=S)NC(=O)c2cccnc2)cc1	.	.	.	.	.	.
O=C(COc1ccc(Cl)cc1)Nc1ccc(C(=O)NCc2cccnc2)cc1	.	100.6	.	.	.	.
Cc1cc2cc(CNC(=S)NCc3ccccc3)ccc2n1C	.	.	.	.	.	.
Cc1[nH]c2ccc(F)cc2c1CCN(Cc1cccnc1)C(=S)NC(C)(C)C	.	.	.	65	.	.
Cc1ccc(Sc2c(O)c3ccccc3n(C)c2=O)cc1	/	/	/	.	/	/
CC(C)/C=C/CN1CCCC(N2CCN(c3cccc(Cl)c3)CC2)C1 (centres undefined)	.	.	.	.	.	.
O=C(O)CSc1ncnc2sc(-c3ccccc3)cc12	.	.	.	.	.	.
Cc1cccc(N2CCN(C(=S)Nc3ccc4nc(N5CCN(C)CC5)cc(C)c4c3)CC2)c1C	/	/	/	65	/	/
COc1ccc(C(=O)C2CCCN(Cc3cnc(N4CCCC4)s3)C2)cc1OC (centres undefined)	.	.	.	67.0	.	.
COC(=O)c1cc(N=Cc2c(O)c3ccccc3oc2=O)cc(C(=O)OC)c1	.	.	.	.	.	.
CN1CCN(NC(=O)c2cn(-c3ccccc3)nc2-c2cccc(Br)c2)CC1	.	.	.	56	.	.
Nc1nc(-c2ccccc2)c(-c2ccc([N+](=O)[O-])cc2)s1	.	93.3	.	.	.	.
Cc1cc(NC(=O)CSc2nnc(-c3cccnc3)n2Cc2ccccc2)no1	.	.	.	.	.	.
Cc1[nH]nc(SCC(=O)N2CCC(C)CC2)c1[N+](=O)[O-]	.	.	.	.	.	.
